In ChEMBL document CHEMBL1138797, “6-azapyrimidine-2'-deoxy-4'-thionucleosides: antiviral agents against TK+ and TK- HSV and VZV strains” (J Med Chem, 2004):
pEC50: −log10 of the molar value. In brackets after ≈: the same amount, converted by molar mass.

Key:
E6SM [1] = assay: Effective concentration required to reduce HSV-1 strain KOS virus plaque formation by 50% in E6SM Cell Culture; type: functional, cell-based; conditions: Homo sapiens
In short: (§1)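 Confluent E6SM cell cultures in microtiter trays were infected with 20 PFU for a 1 h adsorption period, then washed free of residual virus and incubated with serial compound dilutions (400, 200, 100, ... μg/mL). Plaque formation was read when cytopathicity was complete in virus controls. […] The TK-deficient HSV-1 line refers to HSV-1/TK⁻ ACVʳ.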

HEL [2] = assay: Effective concentration required to reduce TK+ (thymidine kinase presence) VZV strain OKA virus plaque formation by 50% in HEL cell culture; type: functional, cell-based, Human alphaherpesvirus 3; conditions: Homo sapiens
HEL [3] = assay: Effective concentration required to reduce CMV AD169 strain virus plaque formation by 50% in HEL cell culture; type: functional, cell-based, Cytomegalovirus; conditions: Homo sapiens
In short: (§2)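 Plaque-reduction assay in confluent HEL cell cultures. After 1 h adsorption of a 20 PFU virus input, residual virus was removed and cells were incubated with graded compound concentrations. Plaques were scored once cytopathicity was complete in untreated infected controls. […] The TK-deficient VZV line refers to strain YS/R.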

HEL [4] = assay: Effective concentration required to reduce TK+ (thymidine kinase presence) VZV strain YS virus plaque formation by 50% in HEL cell culture; type: functional, cell-based, Human alphaherpesvirus 3; conditions: Homo sapiens
E6SM [5] = assay: Effective concentration required to reduce vaccinia virus plaque formation by 50% in E6SM Cell Culture; type: functional, cell-based; conditions: Homo sapiens; in short: as §1
E6SM [6] = assay: Effective concentration required to reduce HSV-1 strain KOS ACV virus plaque formation by 50% in E6SM Cell Culture; type: functional, cell-based; conditions: Homo sapiens; in short: as §1
HEL [7] = assay: Effective concentration required to reduce […] (thymidine kinase deficient) VZV strain YS/R virus plaque formation by 50% in HEL cell culture; type: functional, cell-based, Human alphaherpesvirus 3; conditions: Homo sapiens
[8] = Minimum cytotoxic concentration that causes microscopically detectable alteration of cell morphology in HEL cell culture; type: cell-based; conditions: human, HEL cells
E6SM [9] = assay: Effective concentration required to reduce HSV-2 strain G virus plaque formation by 50% in E6SM Cell Culture; type: functional, cell-based; conditions: Homo sapiens; in short: as §1
E6SM [10] = assay: Minimum cytotoxic concentration that caused a microscopically detectable alteration of cell morphology in E6SM Cell Culture; type: functional; conditions: Homo sapiens
HEL [11] = assay: Effective concentration required to reduce CMV davis strain virus plaque formation by 50% in HEL cell culture; type: functional, cell-based, Cytomegalovirus; conditions: Homo sapiens; in short: as §2
HEL [12] = assay: Effective concentration required to reduce […] (thymidine kinase deficient) VZV strain 07/1 virus plaque formation by 50% in HEL cell culture; type: functional, cell-based, Human alphaherpesvirus 3; conditions: Homo sapiens
[13] = Cytotoxic concentration required to reduce HEL cell growth by 50%; type: cell-based; conditions: human, HEL cells
HEL [14] = assay: Effective concentration required to reduce […] (thymidine kinase deficient) VZV strain YS/R virus plaque formation by 50% in HEL cell culture; No complete inhibition; type: functional, cell-based, Human alphaherpesvirus 3; conditions: Homo sapiens; in short: as §2

| SMILES | EC50 (E6SM [1]) | pEC50 (HEL [2]) | pEC50 (HEL [3]) | pEC50 (HEL [4]) | EC50 (E6SM [5]) | EC50 (E6SM [6]) | pEC50 (HEL [7]) | MCC [8] | EC50 (E6SM [9]) | MCC (E6SM [10]) | pEC50 (HEL [11]) | pEC50 (HEL [12]) | CC50 [13] | pEC50 (HEL [14]) |
| --- | --- | --- | --- | --- | --- | --- | --- | --- | --- | --- | --- | --- | --- | --- |
| CCc1nn([C@H]2C[C@H](O)[C@@H](CO)S2)c(=O)nc1O | 120 µg/mL (≈ 439 µM) | < 4.40 | < 4.40 | < 4.40 | > 200 µg/mL | > 200 µg/mL | < 4.40 | > 40 µM | > 200 µg/mL | > 200 µg/mL | < 4.40 | < 4.40 | – | – |
| O=c1[nH]c(=O)n([C@H]2C[C@H](O)[C@@H](CO)O2)cc1/C=C/Br [BRIVUDINE] | 0.01 µg/mL (≈ 0.03 µM) | 8.52 | < 3.82 | 8.52 | > 400 µg/mL | 16 µg/mL (≈ 48 µM) | 4.25 | – | 80 µg/mL (≈ 240 µM) | > 400 µg/mL | < 3.40 | 4.54 | – | – |
| CCCc1nn([C@H]2C[C@H](O)[C@@H](CO)S2)c(=O)[nH]c1=O | > 200 µg/mL | < 4.40 | < 4.40 | < 4.40 | > 200 µg/mL | 120 µg/mL (≈ 418 µM) | < 4.40 | > 40 µM | > 200 µg/mL | > 200 µg/mL | < 4.40 | < 4.40 | > 40 µM | – |
| Cc1nn([C@H]2C[C@H](O)[C@@H](CO)S2)c(=O)nc1N | 24 µg/mL (≈ 92.9 µM) | < 4.40 | < 4.40 | < 4.40 | 24 µg/mL (≈ 92.9 µM) | 120 µg/mL (≈ 465 µM) | < 4.40 | > 40 µM | 24 µg/mL (≈ 92.9 µM) | > 200 µg/mL | < 4.40 | < 4.40 | > 40 µM | – |
| Cc1nn([C@H]2C[C@H](O)[C@@H](CO)S2)c(=O)[nH]c1=S | 120 µg/mL (≈ 436 µM) | < 4.40 | < 4.40 | < 4.40 | 120 µg/mL (≈ 436 µM) | 120 µg/mL (≈ 436 µM) | < 4.40 | > 40 µM | 120 µg/mL (≈ 436 µM) | > 200 µg/mL | < 4.40 | < 4.40 | > 40 µM | – |
| Cc1nn([C@H]2C[C@H](O)[C@@H](CO)S2)c(=O)nc1O | 1.3 µg/mL (≈ 5.01 µM) | 5.60 | < 3.70 | 5.39 | 2.2 µg/mL (≈ 8.48 µM) | 18 µg/mL (≈ 69.4 µM) | – | > 200 µM | 3.2 µg/mL (≈ 12.3 µM) | > 200 µg/mL | < 3.70 | 4.85 | 166 µM | ≤ 5.30 |
| CC(=O)OC[C@H]1S[C@@H](n2nc(C)c(=S)[nH]c2=O)C[C@@H]1OC(C)=O | > 8 µg/mL | < 4.40 | < 4.40 | < 4.40 | > 8 µg/mL | > 8 µg/mL | < 4.40 | > 40 µM | > 8 µg/mL | ≥ 40 µg/mL | < 4.40 | < 4.40 | > 40 µM | – |
| Nc1nc2c(ncn2COCCO)c(=O)[nH]1 [ACYCLOVIR] | 0.07 µg/mL (≈ 0.311 µM) | – | < 3.70 | – | 0.38 µg/mL (≈ 1.69 µM) | 48 µg/mL (≈ 213 µM) | – | – | 0.07 µg/mL (≈ 0.311 µM) | > 400 µg/mL | < 3.40 | – | – | – |
| Nc1nc2c(ncn2COC(CO)CO)c(=O)[nH]1 [GANCICLOVIR] | 0.004 µg/mL (≈ 0.0157 µM) | – | 6.30 | – | > 100 µg/mL | 2.4 µg/mL (≈ 9.4 µM) | – | > 150 µM | 0.003 µg/mL (≈ 0.0118 µM) | > 100 µg/mL | 5.82 | – | > 150 µM | – |
